{
  "source": "ChEMBL document CHEMBL1127616",
  "about": "“Synthesis, structural characterization, and antitumor properties of a novel class of large-ring platinum(II) chelate complexes incorporating the cis-1,4-diaminocyclohexane ligand in a unique locked boat conformation” (J Med Chem, 1994)",
  "format_in_all_cases": "functional, organism-based",
  "key": {"[1]": {"test_system": "Colon carcinoma cell", "assay": "Tested for net cell kill tumor burden reduction during therapy at the dose 2.5 mg/kg in colon carcinoma", "design": "dose 2.5 mg/kg", "settings": "Mus musculus"}, "[2]": {"test_system": "L1210", "assay": "Tested for the ratio of number of survivors / total number after 60 days at the dose of 1.5 mg/kg per injection against murine L1210 Pt-resistant leukemia in experiment 1", "settings": "Mus musculus", "how_it_was_run": "(§1)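 CD2F1 (Balb/c × DBA/2F1) mice, 18–22 g, randomized and inoculated IP with counted leukemia cells on day 0, then re-randomized. Three IP treatments, dissolved in 0.9% saline and dosed on average cage weight, with dose in mg/kg per injection across a full toxic-to-ineffective range. Median life span and %T/C were recorded. Survivors at 60 days were counted as cured and excluded from %T/C.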"}, "[3]": {"test_system": "L1210", "assay": "Tested for the ratio of number of survivors / total number after 60 days at the dose of 2.5 mg/kg per injection against murine leukemia L1210 experiment 2", "settings": "Mus musculus", "how_it_was_run": "as §1"}, "[4]": {"test_system": "L1210", "assay": "Tested for in vivo weight change against murine L1210 Pt-resistant leukemia at the dose of 3.0 mg/kg per injection in experiment 1", "settings": "Mus musculus", "how_it_was_run": "(§2)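 Leukemia life-span assays used CD2F1 (Balb/c × DBA/2F1) mice weighing 18–22 g. Cells were inoculated IP on day 0, and compounds in 0.9% saline were given IP, dosed by average cage weight. Weight change is the difference in mean group weight between the last and first treatment days.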"}, "[5]": {"test_system": "L1210", "assay": "Tested for in vivo weight change against murine L1210 leukemia at the dose of 1.6 mg/kg per injection in experiment 2", "settings": "Mus musculus", "how_it_was_run": "as §2"}, "[6]": {"test_system": "L1210", "assay": "Tested for median life span against solid tumor L1210 leukemia at 2.5 mg/kg per injection in experiment 2", "settings": "Mus musculus", "how_it_was_run": "(§3)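 CD2F1 mice weighing 18–22 g were inoculated IP with leukemia cells on day 0. Compounds in 0.9% saline were given IP in three injections, dosed by average cage weight, over a dose range from toxic to ineffective. Median life span was recorded, with cause of death assessed at necropsy and 60-day survivors counted as cured.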"}, "[7]": {"test_system": "L1210", "assay": "Tested for the ratio of treated and control against solid tumor murine L1210 leukemia 3.0 mg/kg per injection in experiment 1; T/C", "settings": "Mus musculus", "how_it_was_run": "(§4)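 Murine leukemia life span assay in CD2F1 (Balb/c × DBA/2F1) mice, 18–22 g, randomized, with IP tumor cell inoculation on day 0. Depending on the model, the inoculum was 1 × 10^4 cells with IP dosing on days 3, 7 and 11, or 1 × 10^6 cells with IP dosing on days 1, 5 and 9. Drug was given in 0.9% saline, mg/kg per injection, by average cage weight. Read-outs were median day of death and %T/C. Mice alive 60 days after treatment counted as cured and were excluded.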"}, "[8]": {"test_system": "L1210", "assay": "Tested for the ratio of treated and control against solid tumor murine L1210 Pt-resistant leukemia 1.6 mg/kg per injection in experiment 2; T/C", "settings": "Mus musculus", "how_it_was_run": "as §4"}, "[9]": {"test_system": "L1210", "assay": "Tested for the ratio of treated and control against solid tumor murine L1210 Pt-resistant leukemia 3.0 mg/kg per injection in experiment 1;T/C", "settings": "Mus musculus", "how_it_was_run": "as §4"}, "[10]": {"test_system": "L1210", "assay": "Tested for the ratio of number of survivors / total number after 60 days at the dose of 1.5 mg/kg per injection against murine leukemia L1210 experiment 1", "settings": "Mus musculus", "how_it_was_run": "as §1"}, "[11]": {"test_system": "Mus musculus", "assay": "Tested for in vivo weight change against murine M5076 sarcoma at the dose of 4.0 mg/kg per injection", "how_it_was_run": "(§5)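 B6C3F1 (C57BL/6 × C3HF1) mice weighing 18–22 g received trocar tumor fragments SC on day 0. Compounds in 0.9% saline were given IP on a three-injection schedule, dosed by average cage weight. Weight change is the maximum treatment-related weight loss during the growth-delay assay.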"}, "[12]": {"test_system": "Mus musculus", "assay": "Tested for the ratio of number of survivors / total number after 60 days at the dose of 3.7 mg/kg per injection against murine leukemia P388 experiment 2", "how_it_was_run": "as §1"}, "[13]": {"test_system": "M5076", "assay": "Tested for net cell kill tumor burden reduction during therapy at the dose 4.0 mg/kg in M5076 sarcoma", "design": "dose 4 mg/kg", "settings": "Mus musculus"}, "[14]": {"test_system": "Mus musculus", "assay": "Tested for the ratio of treated and control against solid tumor murine P388 leukemia 2.3 mg/kg per injection in experiment 2; T/C", "how_it_was_run": "as §4"}, "[15]": {"test_system": "Mus musculus", "assay": "Tested for the ratio of treated and control against solid tumor murine P388 leukemia 3.7 mg/kg per injection in experiment 2; T/C", "how_it_was_run": "as §4"}, "[16]": {"test_system": "L1210", "assay": "Tested for in vivo weight change against murine L1210 Pt-resistant leukemia at the dose of 1.6 mg/kg per injection in experiment 2", "settings": "Mus musculus", "how_it_was_run": "as §2"}, "[17]": {"test_system": "L1210", "assay": "Tested for in vivo weight change against murine L1210 leukemia at the dose of 5.0 mg/kg per injection in experiment 2", "settings": "Mus musculus", "how_it_was_run": "as §2"}, "[18]": {"test_system": "L1210", "assay": "Tested for the ratio of number of survivors / total number after 60 days at the dose of 5.0 mg/kg per injection against murine leukemia L1210 experiment 2", "settings": "Mus musculus", "how_it_was_run": "as §1"}, "[19]": {"test_system": "L1210", "assay": "Tested for median life span against solid tumor L1210 Pt-resistant leukemia at 10 mg/kg per injection in experiment 2", "settings": "Mus musculus", "how_it_was_run": "as §3"}, "[20]": {"test_system": "L1210", "assay": "Tested for median life span against solid tumor L1210 Pt-resistant leukemia at 4.0 mg/kg per injection in experiment 1", "settings": "Mus musculus", "how_it_was_run": "as §3"}, "[21]": {"test_system": "L1210", "assay": "Tested for median life span against solid tumor L1210 Pt-resistant leukemia at 6.0 mg/kg per injection", "settings": "Mus musculus", "how_it_was_run": "as §3"}, "[22]": {"test_system": "L1210", "assay": "Tested for median life span against solid tumor L1210 leukemia at 10 mg/kg per injection in experiment 2", "settings": "Mus musculus", "how_it_was_run": "as §3"}, "[23]": {"test_system": "L1210", "assay": "Tested for median life span against solid tumor L1210 leukemia at 4.0 mg/kg per injection in experiment 1", "settings": "Mus musculus", "how_it_was_run": "as §3"}, "[24]": {"test_system": "L1210", "assay": "Tested for median life span against solid tumor L1210 leukemia at 5.0 mg/kg per injection in experiment 2", "settings": "Mus musculus", "how_it_was_run": "as §3"}, "[25]": {"test_system": "L1210", "assay": "Tested for the ratio of treated and control against solid tumor murine L1210 leukemia 5.0 mg/kg per injection in experiment 2; T/C", "settings": "Mus musculus", "how_it_was_run": "as §4"}, "[26]": {"test_system": "L1210", "assay": "Tested for the ratio of treated and control against solid tumor murine L1210 leukemia 6.0 mg/kg per injection in experiment 1; T/C", "settings": "Mus musculus", "how_it_was_run": "as §4"}, "[27]": {"test_system": "L1210", "assay": "Tested for the ratio of treated and control against solid tumor murine L1210 Pt-resistant leukemia 5.0 mg/kg per injection in experiment 2; T/C", "settings": "Mus musculus", "how_it_was_run": "as §4"}, "[28]": {"test_system": "L1210", "assay": "Tested for the ratio of treated and control against solid tumor murine L1210 leukemia 10 mg/kg per injection in experiment 2; T/C", "settings": "Mus musculus", "how_it_was_run": "as §4"}, "[29]": {"test_system": "M5076", "assay": "Tested for net cell kill tumor burden reduction during therapy at the dose 9.0 mg/kg in M5076 sarcoma", "design": "dose 9 mg/kg", "settings": "Mus musculus", "how_it_was_run": "(§6)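 Solid tumor growth delay assay; B16 melanoma and M5076 sarcoma were run in B6C3F1 (C57BL/6 × C3HF1) mice of 18–22 g. Tumor fragments were implanted SC on day 0, then drug in 0.9% saline was given IP on days 1, 5, 9 or days 3, 7, 11, mg/kg per injection. T − C is the difference in days for treated and control tumors to reach 750 mg. Net log cell kill is tumor burden reduction during therapy. Cured mice were excluded.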"}, "[30]": {"test_system": "Mus musculus", "assay": "Tested for the ratio of number of survivors / total number after 60 days at the dose of 10 mg/kg per injection against murine leukemia P388", "how_it_was_run": "as §1"}, "[31]": {"test_system": "Mus musculus", "assay": "Tested for the ratio of number of survivors / total number after 60 days at the dose of 5.0 mg/kg per injection against murine P388 Pt-resistant leukemia", "how_it_was_run": "as §1"}, "[32]": {"test_system": "Mus musculus", "assay": "Tested for in vivo weight change against murine B16 melanoma at the dose of 9.0 mg/kg per injection", "how_it_was_run": "as §5"}, "[33]": {"test_system": "Mus musculus", "assay": "Tested for net cell kill tumor burden reduction during therapy at the dose 9.0 mg/kg in B16 melanoma", "design": "dose 9 mg/kg", "how_it_was_run": "as §6"}, "[34]": {"test_system": "P388", "assay": "Tested for in vivo weight change against murine P388 leukemia at the dose of 5.0 mg/kg per injection", "settings": "Mus musculus", "how_it_was_run": "as §2"}},
  "data": [
    {"substance": "[Pt(cis-1,4-dach)CL2]", "values": [
      {"measurement": "Log net cell kill", "setting": "[1]", "value": -0.4},
      {"measurement": "60-day survivors", "setting": "[2]", "value": 0},
      {"measurement": "60-day survivors", "setting": "[3]", "value": 1},
      {"measurement": "Weight change", "setting": "[4]", "value": -4.3, "unit": "g"},
      {"measurement": "Weight change", "setting": "[5]", "value": 0.9, "unit": "g"},
      {"measurement": "MLS", "setting": "[6]", "value": 22.5, "unit": "days"},
      {"measurement": "Ratio", "setting": "[7]", "value": 203, "unit": "%"},
      {"measurement": "Ratio", "setting": "[8]", "value": 146, "unit": "%"},
      {"measurement": "Ratio", "setting": "[9]", "value": 167, "unit": "%"},
      {"measurement": "60-day survivors", "setting": "[10]", "value": 0},
      {"measurement": "Weight change", "setting": "[11]", "value": -5.5, "unit": "g"},
      {"measurement": "Survivors", "setting": "[12]", "value": 0},
      {"measurement": "Log net cell kill", "setting": "[13]", "value": 0.6},
      {"measurement": "T/C", "setting": "[14]", "value": 225, "unit": "%"},
      {"measurement": "T/C", "setting": "[15]", "value": 234, "unit": "%"},
      {"measurement": "Weight change", "setting": "[16]", "value": 1.9, "unit": "g"}
    ]},
    {"substance": "CISPLATIN", "values": [
      {"measurement": "Weight change", "setting": "[17]", "value": 0.5, "unit": "g"},
      {"measurement": "Survivors", "setting": "[18]", "value": 0},
      {"measurement": "MLS", "setting": "[19]", "value": 12.4, "unit": "days"},
      {"measurement": "MLS", "setting": "[20]", "value": 11.1, "unit": "days"},
      {"measurement": "MLS", "setting": "[21]", "value": 12, "unit": "days"},
      {"measurement": "MLS", "setting": "[22]", "value": 18.5, "unit": "days"},
      {"measurement": "MLS", "setting": "[23]", "value": 19.5, "unit": "days"},
      {"measurement": "MLS", "setting": "[24]", "value": 16, "unit": "days"},
      {"measurement": "Ratio", "setting": "[25]", "value": 172, "unit": "%"},
      {"measurement": "Ratio", "setting": "[26]", "value": 175, "unit": "%"},
      {"measurement": "Ratio", "setting": "[27]", "value": 107, "unit": "%"},
      {"measurement": "Ratio", "setting": "[28]", "value": 199, "unit": "%"},
      {"measurement": "Log net cell kill", "setting": "[29]", "value": 0.8},
      {"measurement": "Survivors", "setting": "[30]", "value": 3},
      {"measurement": "Survivors", "setting": "[31]", "value": 0},
      {"measurement": "Weight change", "setting": "[32]", "value": -4.5, "unit": "g"},
      {"measurement": "Log net cell kill", "setting": "[33]", "value": -0.4},
      {"measurement": "Weight change", "setting": "[34]", "value": 0.2, "unit": "g"}
    ]}
  ]
}
